Tests used:
[1] = Growth inhibition of human p53 deficient Hep3B cells after 7 days by celltiter-glo assay; format: functional, Hep 3B2; settings: 168 h
Summary of the method: (§1)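 Cells seeded at 500 per well in 384-well plates. Compounds came from 30 mM DMSO stocks, serially diluted and tested in quadruplicate. Incubation was 7 d at 37 °C under 5% CO2. Calcein AM (10 μM) and EthD-1 were added, followed by a fluorescence read. CellTiter-Glo lysis was then done for 10 min at room temperature, with a luminescence read. GI50 came from curve fitting.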

HT-29 = assay: Growth inhibition of human HT-29 cells after 7 days by celltiter-glo assay; format: functional; settings: HT-29, 168 h
SK-OV-3 = assay: Growth inhibition of human SKOV3 cells after 7 days by celltiter-glo assay; format: functional; settings: SK-OV-3, 168 h
HCT-15 = assay: Growth inhibition of human HCT15 cells after 7 days by celltiter-glo assay; format: functional; settings: HCT-15, 168 h
MCF7 = assay: Growth inhibition of human MCF7 cells after 7 days by celltiter-glo assay; format: functional; settings: MCF7, 168 h
DU-145 = assay: Growth inhibition of human DU145 cells after 7 days by celltiter-glo assay; format: functional; settings: DU-145, 168 h
[2] = Growth inhibition of human p53 deficient H1299 cells after 7 days by celltiter-glo assay; format: functional; settings: NCI-H1299, 168 h; summary of the method: as §1
SF-268 = assay: Growth inhibition of human SF268 cells after 7 days by celltiter-glo assay; format: functional; settings: SF-268, 168 h
A549 = assay: Growth inhibition of human A549 cells expressing p53 after 7 days by celltiter-glo assay; format: functional; settings: A549, 168 h
NCI-H460 = assay: Growth inhibition of human NCI-H460 cells after 7 days by celltiter-glo assay; format: functional; settings: NCI-H460, 168 h

Structure (SMILES)	GI50 [1]	GI50 (HT-29)	GI50 (SK-OV-3)	GI50 (HCT-15)	GI50 (MCF7)	GI50 (DU-145)	GI50 [2]	GI50 (SF-268)	GI50 (A549)	GI50 (NCI-H460)
O=C1O[C@@H]2[C@@H](O)[C@H](N(O)CCCc3ccc(N(CCCl)CCCl)cc3)O[C@@H]2[C@@H]1O	7.2 µM	9.9 µM	10.1 µM	8.5 µM	4.1 µM	14.8 µM	3.8 µM	3.1 µM	10.4 µM	13.1 µM
CON(CCCc1ccc(N(CCCl)CCCl)cc1)C1O[C@@H](CO)[C@H](O)[C@@H](O)[C@H]1O (stereo not given in full)	3.7 µM	3.4 µM	2.9 µM	2.2 µM	2.2 µM	4.9 µM	1.2 µM	2 µM	4.1 µM	9.8 µM
CON(CCCc1ccc(N(CCCl)CCCl)cc1)[C@@H]1O[C@H](CO)[C@@H](O)[C@H](O)[C@H]1O	3.4 µM	2.9 µM	3 µM	2.8 µM	1.5 µM	5.5 µM	1.4 µM	1.8 µM	4.5 µM	12.3 µM
CON(CCCc1ccc(N(CCCl)CCCl)cc1)C1O[C@H](C(=O)O)[C@H](O)[C@H](O)[C@H]1NC(C)=O (stereo not given in full)	11.8 µM	12 µM	11 µM	19.1 µM	4.4 µM	16.7 µM	3.8 µM	4.2 µM	22 µM	42 µM
CON(CCCc1ccc(N(CCCl)CCCl)cc1)[C@H]1OC[C@H](O)[C@@H](O)[C@@H]1O	1.6 µM	1.5 µM	2.4 µM	0.83 µM	1.2 µM	2.2 µM	0.93 µM	1.5 µM	2.2 µM	2.9 µM
CON(CCCc1ccc(N(CCCl)CCCl)cc1)[C@@H]1O[C@H](COCc2ccccc2)[C@@H](OCc2ccccc2)[C@H]1OCc1ccccc1	> 100 µM	> 100 µM	> 100 µM	> 100 µM	> 100 µM	> 100 µM	82 µM	> 100 µM	> 100 µM	> 100 µM
CON(CCCc1ccc(N(CCCl)CCCl)cc1)[C@H]1C[C@@H](O)[C@H](O)[C@@H](CO)O1	3.7 µM	1.2 µM	1.12 µM	0.7 µM	5.4 µM	4.3 µM	0.58 µM	2.5 µM	3.1 µM	5.4 µM
CON(CCCc1ccc(N(CCCl)CCCl)cc1)C1OC[C@@H](O)[C@H](O)[C@@H]1O (stereo not given in full)	2.5 µM	2 µM	1.8 µM	0.79 µM	1 µM	3.6 µM	0.76 µM	1.6 µM	2.3 µM	5.2 µM
CON(CCCc1ccc(N(CCCl)CCCl)cc1)C1O[C@H](CO)[C@@H](O)[C@H](O)[C@@H]1NC(C)=O (stereo not given in full)	9.8 µM	8.7 µM	10.1 µM	22 µM	9 µM	16 µM	2.7 µM	3.4 µM	21 µM	33.3 µM
CON(CCCc1ccc(N(CCCl)CCCl)cc1)[C@H]1O[C@@H](CO)[C@H](O)[C@@H](O)[C@@H]1O	5 µM	4.6 µM	4.5 µM	2.8 µM	1.8 µM	7 µM	1.6 µM	2.2 µM	6.8 µM	14.3 µM
C[C@H]1OC(N(O)CCCc2ccc(N(CCCl)CCCl)cc2)[C@H](O)[C@@H](O)[C@H]1O (stereo not given in full)	3.6 µM	4.6 µM	4.7 µM	3.8 µM	2.7 µM	5.7 µM	2.6 µM	1.4 µM	6.4 µM	4.9 µM
CON(CCCc1ccc(N(CCCl)CCCl)cc1)C1O[C@H](CO)[C@@H](O)[C@H](O)[C@@H]1O (stereo not given in full)	3.2 µM	2.6 µM	2.3 µM	1.9 µM	1.9 µM	5.1 µM	1.01 µM	1.8 µM	3.5 µM	7.8 µM
CON(CCCc1ccc(N(CCCl)CCCl)cc1)C1O[C@@H](C)[C@@H](O)[C@@H](O)[C@@H]1O (stereo not given in full)	3 µM	2.3 µM	1.8 µM	1.4 µM	0.78 µM	3.8 µM	1.2 µM	2 µM	2.2 µM	5.4 µM
CON(CCCc1ccc(N(CCCl)CCCl)cc1)C1C[C@H](O)[C@H](O)[C@@H](C)O1 (stereo not given in full)	3.2 µM	2.1 µM	3 µM	1.3 µM	6.3 µM	4.3 µM	1.1 µM	2.8 µM	2.7 µM	6.5 µM
CON(CCCc1ccc(N(CCCl)CCCl)cc1)C1O[C@H](CO)[C@@H](O[C@@H]2O[C@H](CO)[C@@H](O)[C@H](O)[C@H]2O)[C@H](O)[C@H]1O (stereo not given in full)	1.2 µM	1.9 µM	1.8 µM	2.3 µM	1.7 µM	1.8 µM	1.8 µM	1.5 µM	1.6 µM	3.8 µM
CON(CCCc1ccc(N(CCCl)CCCl)cc1)C1O[C@H](CO)[C@@H](O)[C@@H](O)[C@H]1O (stereo not given in full)	4.4 µM	0.6 µM	3 µM	0.97 µM	9.3 µM	5.8 µM	0.53 µM	3.1 µM	3.4 µM	9.5 µM
CON(CCCc1ccc(N(CCCl)CCCl)cc1)C1O[C@H](CO)[C@@H](O)[C@@H](O)[C@@H]1O (stereo not given in full)	1.7 µM	1.6 µM	1.9 µM	1.4 µM	6.5 µM	4.1 µM	0.91 µM	1.9 µM	2.4 µM	6.6 µM
CON(CCCc1ccc(N(CCCl)CCCl)cc1)C1OC[C@@H](O)[C@@H](O)[C@H]1O (stereo not given in full)	2.4 µM	2.3 µM	2 µM	1.8 µM	1.1 µM	3.8 µM	3.6 µM	1.9 µM	2.8 µM	5.9 µM
CON(CCCc1ccc(N(CCCl)CCCl)cc1)C1O[C@@H](C)[C@@H](OCc2ccccc2)[C@@H](OCc2ccccc2)[C@@H]1OCc1ccccc1 (stereo not given in full)	9.5 µM	7.5 µM	7.2 µM	4.6 µM	4 µM	10 µM	3.3 µM	5.7 µM	6.4 µM	15.8 µM
CON(CCCc1ccc(N(CCCl)CCCl)cc1)C1OC[C@H](O)[C@H](O)[C@@H]1O (stereo not given in full)	2.4 µM	2.2 µM	2 µM	2.1 µM	0.97 µM	3.7 µM	3.3 µM	2.1 µM	2.4 µM	5.7 µM
CON(CCCc1ccc(N(CCCl)CCCl)cc1)[C@@H]1OC[C@@H](O)[C@H]1O	4.1 µM	1.6 µM	2.6 µM	0.77 µM	8 µM	5 µM	1.1 µM	2.4 µM	3.1 µM	7.8 µM
CON(CCCc1ccc(N(CCCl)CCCl)cc1)C1OC[C@H](O)[C@H]1O (stereo not given in full)	1.4 µM	1.2 µM	2.1 µM	0.82 µM	0.87 µM	2.1 µM	0.72 µM	1.3 µM	2 µM	1.9 µM
O=C(CCCc1ccc(N(CCCl)CCCl)cc1)NN[C@@H]1O[C@H]2[C@H](OC(=O)[C@H]2O)[C@H]1O	17.7 µM	30 µM	37 µM	> 100 µM	9.9 µM	23 µM	12.9 µM	8.9 µM	31 µM	43 µM
CON(CCCc1ccc(N(CCCl)CCCl)cc1)C1C[C@@H](O)[C@@H](O)CO1 (stereo not given in full)	2.5 µM	2.3 µM	2.2 µM	2.2 µM	1.3 µM	3.3 µM	3.9 µM	2 µM	2.5 µM	5.2 µM
CON(CCCc1ccc(N(CCCl)CCCl)cc1)C1O[C@@H](CO)[C@H](O)[C@H](O)[C@@H]1O (stereo not given in full)	2.5 µM	2.2 µM	3.1 µM	1.7 µM	9 µM	6 µM	1.3 µM	3.2 µM	3.5 µM	10.4 µM
CON(CCCc1ccc(N(CCCl)CCCl)cc1)[C@H]1C[C@@H](O)[C@H](O)[C@@H](C)O1	3.8 µM	3.2 µM	3.2 µM	2.5 µM	3.1 µM	5.5 µM	4.8 µM	2.3 µM	3.1 µM	5.7 µM

From ChEMBL document CHEMBL1275392, “Assessment of chemoselective neoglycosylation methods using chlorambucil as a model” (2010)
